Data: ChEMBL document CHEMBL3861974, “Discovery of a Selective Aurora A Kinase Inhibitor by Virtual Screening” (J Med Chem, 2016)
pIC50, pKd: −log10 of the molar value.

Experiments:
[1] = molecular target: T1, Mitogen-activated protein kinase kinase kinase 19 (Homo sapiens, UniProt Q56UN5); assay: Binding affinity to human YSK4 expressed in Escherichia coli BL21 cells incubated for 1 hr by active site directed binding competition assay
T1 sequence (Q56UN5 whole entry): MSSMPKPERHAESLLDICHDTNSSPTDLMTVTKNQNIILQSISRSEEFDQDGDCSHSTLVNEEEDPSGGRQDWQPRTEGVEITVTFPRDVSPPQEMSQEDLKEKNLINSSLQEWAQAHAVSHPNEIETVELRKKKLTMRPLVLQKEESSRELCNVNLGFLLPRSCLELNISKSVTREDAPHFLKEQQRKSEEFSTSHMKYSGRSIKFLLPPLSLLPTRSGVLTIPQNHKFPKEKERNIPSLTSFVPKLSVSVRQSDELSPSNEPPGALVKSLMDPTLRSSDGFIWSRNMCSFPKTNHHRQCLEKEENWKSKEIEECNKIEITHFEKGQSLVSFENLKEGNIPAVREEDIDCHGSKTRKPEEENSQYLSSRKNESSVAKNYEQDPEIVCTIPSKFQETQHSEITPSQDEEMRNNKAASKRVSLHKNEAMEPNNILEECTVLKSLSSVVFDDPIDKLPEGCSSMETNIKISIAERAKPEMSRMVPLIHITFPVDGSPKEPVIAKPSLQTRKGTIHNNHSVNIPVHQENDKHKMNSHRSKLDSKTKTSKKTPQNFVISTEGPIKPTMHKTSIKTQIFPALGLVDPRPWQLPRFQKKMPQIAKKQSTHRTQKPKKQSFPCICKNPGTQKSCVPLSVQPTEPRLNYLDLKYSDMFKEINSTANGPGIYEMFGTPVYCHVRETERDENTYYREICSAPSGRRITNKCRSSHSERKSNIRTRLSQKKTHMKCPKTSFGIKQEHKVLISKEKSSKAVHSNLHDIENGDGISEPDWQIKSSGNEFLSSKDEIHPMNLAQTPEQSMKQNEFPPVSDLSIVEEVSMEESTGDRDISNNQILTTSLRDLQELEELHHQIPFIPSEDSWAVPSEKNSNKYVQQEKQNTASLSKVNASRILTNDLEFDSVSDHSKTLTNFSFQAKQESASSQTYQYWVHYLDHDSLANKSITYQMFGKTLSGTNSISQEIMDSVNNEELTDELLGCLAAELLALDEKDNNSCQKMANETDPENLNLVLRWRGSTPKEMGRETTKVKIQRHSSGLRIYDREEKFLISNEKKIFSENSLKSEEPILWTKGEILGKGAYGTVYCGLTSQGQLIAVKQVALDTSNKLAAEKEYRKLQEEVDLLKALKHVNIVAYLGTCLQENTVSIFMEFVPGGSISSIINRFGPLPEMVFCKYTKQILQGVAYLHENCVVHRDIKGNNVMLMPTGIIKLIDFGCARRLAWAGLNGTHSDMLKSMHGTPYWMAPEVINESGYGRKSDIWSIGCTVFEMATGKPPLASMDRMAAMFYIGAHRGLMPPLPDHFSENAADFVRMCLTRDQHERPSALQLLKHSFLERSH
In short: (§1)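 Kinome scan of 456 kinases using an active-site-directed binding competition assay, followed by determination of binding affinities (Kd). Aurora B in this scan was free enzyme without INCENP.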

[2] = molecular target: Aurora kinase B/Inner centromere protein (Homo sapiens, UniProt Q96GD4); assay: Inhibition of Aurora-B/INCENP (unknown origin) using biotinylated STK2 substrate incubated for 30 mins by HTRF assay; assay type: protein-complex assay
In short: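 Biochemical kinase inhibition was read by HTRF with 20 µM ATP. Aurora B was assayed as its complex with the activator INCENP. For Aurora A, IC50 curves were recorded at different TPX2 concentrations.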

Aurora kinase A = molecular target: T2, Aurora kinase A (Homo sapiens, UniProt O14965); assay: Binding affinity to human Aurora A kinase expressed in Escherichia coli BL21 cells incubated for 1 hr by active site directed binding competition assay; in short: as §1
T2 sequence (O14965 whole entry): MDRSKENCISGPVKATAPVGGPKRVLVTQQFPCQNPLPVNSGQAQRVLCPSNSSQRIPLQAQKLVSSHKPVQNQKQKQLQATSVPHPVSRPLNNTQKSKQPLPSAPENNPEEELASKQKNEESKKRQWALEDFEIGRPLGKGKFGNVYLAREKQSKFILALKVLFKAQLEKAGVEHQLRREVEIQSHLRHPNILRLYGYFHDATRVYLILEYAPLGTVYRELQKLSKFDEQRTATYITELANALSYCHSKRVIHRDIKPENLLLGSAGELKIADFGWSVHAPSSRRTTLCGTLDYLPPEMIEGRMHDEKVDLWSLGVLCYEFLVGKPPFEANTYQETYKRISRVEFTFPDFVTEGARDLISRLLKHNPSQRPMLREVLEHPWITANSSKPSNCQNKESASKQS

[3] = molecular target: T3, Phosphatidylinositol 5-phosphate 4-kinase type-2 gamma (Homo sapiens, UniProt Q8TBX8); assay: Binding affinity to human PIP5K2C expressed in Escherichia coli BL21 cells incubated for 1 hr by active site directed binding competition assay; in short: as §1
T3 sequence (Q8TBX8 whole entry): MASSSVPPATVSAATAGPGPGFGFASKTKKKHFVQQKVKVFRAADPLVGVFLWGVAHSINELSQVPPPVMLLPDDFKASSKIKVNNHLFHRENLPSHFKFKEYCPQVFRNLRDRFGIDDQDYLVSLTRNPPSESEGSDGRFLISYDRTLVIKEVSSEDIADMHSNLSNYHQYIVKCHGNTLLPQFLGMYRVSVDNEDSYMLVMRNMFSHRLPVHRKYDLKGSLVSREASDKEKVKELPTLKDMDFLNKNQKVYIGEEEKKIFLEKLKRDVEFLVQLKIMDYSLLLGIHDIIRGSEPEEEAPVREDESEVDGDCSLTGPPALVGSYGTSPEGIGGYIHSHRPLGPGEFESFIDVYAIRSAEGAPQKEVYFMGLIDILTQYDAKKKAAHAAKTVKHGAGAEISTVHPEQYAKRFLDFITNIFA

Homo sapiens = organism: Homo sapiens; assay: Selectivity index, ratio of IC50 for Aurora-B/INCENP (unknown origin) to IC50 for His-tagged human Aurora A kinase ([…] residues) expressed in Escherichia coli BL21 (DE3) Rosetta cells

Chain of Aurora kinase B/Inner centromere protein (Q96GD4 whole entry): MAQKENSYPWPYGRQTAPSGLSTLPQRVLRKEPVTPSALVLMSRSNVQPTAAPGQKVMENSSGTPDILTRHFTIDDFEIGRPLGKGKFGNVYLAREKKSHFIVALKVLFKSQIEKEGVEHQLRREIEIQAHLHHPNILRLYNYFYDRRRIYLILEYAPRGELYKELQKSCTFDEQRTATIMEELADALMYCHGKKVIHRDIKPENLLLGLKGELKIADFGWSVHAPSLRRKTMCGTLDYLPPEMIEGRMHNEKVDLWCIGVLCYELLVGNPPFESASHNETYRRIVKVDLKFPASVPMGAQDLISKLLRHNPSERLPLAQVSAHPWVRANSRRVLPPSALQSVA
Chain of Aurora kinase B/Inner centromere protein (Q9NQS7 whole entry, further chain): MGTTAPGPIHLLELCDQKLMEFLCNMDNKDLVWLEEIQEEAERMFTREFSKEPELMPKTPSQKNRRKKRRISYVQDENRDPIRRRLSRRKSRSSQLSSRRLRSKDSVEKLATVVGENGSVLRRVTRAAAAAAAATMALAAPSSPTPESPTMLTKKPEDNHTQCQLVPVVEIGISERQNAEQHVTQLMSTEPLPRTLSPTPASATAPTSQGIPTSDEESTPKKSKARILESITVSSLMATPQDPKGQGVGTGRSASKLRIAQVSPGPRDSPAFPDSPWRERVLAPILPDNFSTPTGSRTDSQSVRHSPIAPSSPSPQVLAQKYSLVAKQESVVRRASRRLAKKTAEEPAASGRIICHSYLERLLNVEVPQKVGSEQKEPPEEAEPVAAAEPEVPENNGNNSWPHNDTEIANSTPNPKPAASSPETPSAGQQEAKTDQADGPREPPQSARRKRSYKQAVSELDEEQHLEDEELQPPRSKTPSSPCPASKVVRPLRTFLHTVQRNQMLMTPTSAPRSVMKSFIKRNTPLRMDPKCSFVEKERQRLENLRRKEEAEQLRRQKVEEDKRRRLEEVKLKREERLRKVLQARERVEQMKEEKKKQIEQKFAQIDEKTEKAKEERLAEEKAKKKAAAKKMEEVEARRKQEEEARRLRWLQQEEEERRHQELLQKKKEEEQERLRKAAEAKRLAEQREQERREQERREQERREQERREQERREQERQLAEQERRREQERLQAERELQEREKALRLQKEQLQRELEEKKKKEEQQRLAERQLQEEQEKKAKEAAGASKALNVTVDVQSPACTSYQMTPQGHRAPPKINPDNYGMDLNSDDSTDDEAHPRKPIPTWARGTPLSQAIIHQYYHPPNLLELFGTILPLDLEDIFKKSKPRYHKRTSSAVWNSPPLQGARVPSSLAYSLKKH

Structure (SMILES): CCc1ccc(/N=C2\S/C(=C\c3ccnc(Nc4ccc(C(=O)O)cn4)c3)C(=O)N2C)cc1
- pKd [1]: 5.54
- pIC50 [2]: 6.82
- pKd (Aurora kinase A): 8.30
- pKd [3]: 6.32
- Ratio IC50 (Homo sapiens): 75
